# Experimental data reported in paper PMC5069578 (Journal of Clinical Pharmacology, 2016).
# Structures can show the parent of a compound that is named as a salt. Where two headings read alike, the source gives them in different places.
# Tests used:
# [1] = under physiological conditions; cited from earlier work
# [2] = assay type: in vivo, human; conditions: for half-life / AUC(0-t) / Cmax / Tmax: human, plasma, 4 mg; for half-life: oral, Geometric mean (%CV) terminal half-life, N = 4; for AUC(0-t) / Cmax / Tmax: po, single 4-mg oral dose, n = 15; for AUC(0-t): Geometric mean AUC0-216 (%CV); for Cmax: Geometric mean Cmax (%CV); for Tmax: Median Tmax (range)
# Procedure, shortened: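 Randomized 2-period, 2-sequence crossover: 4-mg immediate-release capsule on day 1 and day 15, either fasted (~10 h overnight) or fed (high-fat meal begun ≥30 min predose), alternating between periods; no food 4 h postdose. Plasma sampled predose to 216 h, LC-MS/MS (linear 0.5–500 ng/mL). Noncompartmental parameters; log AUC0-216 and Cmax by ANOVA (treatment, sequence, period fixed; patient-within-sequence random), back-transformed LS-mean ratios with 90% CIs.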
# Safety and tolerability = assay type: in vivo, human
# Procedure, shortened: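 Adverse events recorded throughout treatment and up to 30 days after last dose or start of subsequent antineoplastic therapy, graded by NCI CTCAE v4.03. Safety population comprised all patients given at least 1 dose of test compound (single 4-mg oral doses on days 1 and 15, fasted/fed crossover).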
# [3] = Biopharmaceutics Classification System; assay type: physicochemical; conditions: from solubility and permeability
# [4] = cited from earlier work
# [5] = ref Takeda, data on file; cited from earlier work
# [6] = ref Takeda, data on file; cited from earlier work; remark: listed apart in the source
# [7] = healthy volunteers and patients with advanced solid tumors; cited from earlier work
# [8] = fed vs fasted, ANOVA on log-transformed values
compound,measurement,setting,value
CC(C)C[C@H](NC(=O)CNC(=O)c1cc(Cl)ccc1Cl)B1OC(=O)C(CC(=O)O)(CC(=O)O)O1 [ixazomib citrate],"Hydrolysis to the biologically active boronic acid, ixazomib",[1],rapid hydrolysis
CC(C)C[C@H](NC(=O)CNC(=O)c1cc(Cl)ccc1Cl)B(O)O [ixazomib],Ratio of period 2 AUC to period 1 AUC (period effect),"[2]; ANOVA analysis, period 2 (day 15) vs period 1 (day 1)",2.21
same,Delay of median Tmax under fed conditions compared with fasted state,[2]; fed vs fasted,approximately 3 hours
same,Reduction in peak plasma concentration (Cmax),[2]; fed vs fasted,69%
same,Reduction in total systemic exposure (AUC),[2]; fed vs fasted,28%
same,Least-squares geometric mean ratio (90%CI) of AUC0-216 (test/reference),[2]; [8],0.72 (0.58‐0.89)
same,Least-squares geometric mean ratio (90%CI) of Cmax (test/reference),[2]; [8],0.31 (0.21‐0.45)
same,half-life,"[2]; day 1, fasted",189 h
same,half-life,"[2]; day 1, fed",198 h
same,AUC(0-t),[2]; fasted (reference),1470 ng·h/mL
same,AUC(0-t),[2]; fed (test),999 ng·h/mL
same,Cmax,[2]; fasted (reference),77 ng/mL
same,Cmax,[2]; fed (test),22.8 ng/mL
same,Tmax,"[2]; fasted (reference), immediate-release capsule",1.02 h
same,Tmax,"[2]; fed (test, high-calorie high-fat meal)",4 h
same,On-study deaths considered related to ixazomib,Safety and tolerability; 3 on-study deaths,None
same,"Drug-related, reversible grade 1 peripheral neuropathy",Safety and tolerability; 24 patients,1 case
same,Patients with TEAEs resulting in dose reduction,Safety and tolerability; 24 patients,4%
same,Patients with any-grade drug-related TEAEs,Safety and tolerability; 24 patients,83%
same,Patients with any-grade drug-related fatigue,Safety and tolerability; 24 patients,25%
same,Patients with any-grade drug-related nausea,Safety and tolerability; 24 patients,50%
same,Patients with any-grade drug-related vomiting,Safety and tolerability; 24 patients,58%
same,Patients with at least 1 grade ≥3 TEAE,Safety and tolerability; 24 patients,54%
same,Patients with at least 1 grade ≥3 drug-related TEAE,Safety and tolerability; 24 patients,21%
same,Patients with drug-related serious AE,Safety and tolerability; 24 patients,8%
same,Patients with grade ≥3 drug-related anemia,Safety and tolerability; 24 patients,8%
same,Patients with grade ≥3 drug-related dehydration,Safety and tolerability; 24 patients,4%
same,Patients with grade ≥3 drug-related fatigue,Safety and tolerability; 24 patients,4%
same,Patients with grade ≥3 drug-related peripheral edema,Safety and tolerability; 24 patients,4%
same,Patients with grade ≥3 drug-related vomiting,Safety and tolerability; 24 patients,4%
same,Patients with vomiting leading to dose modification,Safety and tolerability; 24 patients,8%
same,AE leading to discontinuation,Safety and tolerability; safety population N = 24,7 (29) n (%)
same,Any AE,Safety and tolerability; safety population N = 24,24 (100) n (%)
same,Any drug-related AE,Safety and tolerability; safety population N = 24,20 (83) n (%)
same,Any drug-related grade ≥3 AE,Safety and tolerability; safety population N = 24,5 (21) n (%)
same,Any drug-related serious AE,Safety and tolerability; safety population N = 24,2 (8) n (%)
same,Any grade ≥3 AE,Safety and tolerability; safety population N = 24,13 (54) n (%)
same,Any serious AE,Safety and tolerability; safety population N = 24,12 (50) n (%)
same,Any-grade drug-related AE: anemia,Safety and tolerability; safety population N = 24,4 (17) n (%)
same,Any-grade drug-related AE: asthenia,Safety and tolerability; safety population N = 24,2 (8) n (%)
same,Any-grade drug-related AE: chills,Safety and tolerability; safety population N = 24,2 (8) n (%)
same,Any-grade drug-related AE: constipation,Safety and tolerability; safety population N = 24,2 (8) n (%)
same,Any-grade drug-related AE: decreased appetite,Safety and tolerability; safety population N = 24,3 (13) n (%)
same,Any-grade drug-related AE: diarrhea,Safety and tolerability; safety population N = 24,3 (13) n (%)
same,Any-grade drug-related AE: fatigue,Safety and tolerability; safety population N = 24,6 (25) n (%)
same,Any-grade drug-related AE: nausea,Safety and tolerability; safety population N = 24,12 (50) n (%)
same,Any-grade drug-related AE: thrombocytopenia,Safety and tolerability; safety population N = 24,2 (8) n (%)
same,Any-grade drug-related AE: vomiting,Safety and tolerability; safety population N = 24,14 (58) n (%)
same,Any-grade drug-related AE: weight loss,Safety and tolerability; safety population N = 24,4 (17) n (%)
same,Grade ≥3 drug-related AE: anemia,Safety and tolerability; safety population N = 24,2 (8) n (%)
same,Grade ≥3 drug-related AE: dehydration,Safety and tolerability; safety population N = 24,1 (4) n (%)
same,Grade ≥3 drug-related AE: fatigue,Safety and tolerability; safety population N = 24,1 (4) n (%)
same,Grade ≥3 drug-related AE: peripheral edema,Safety and tolerability; safety population N = 24,1 (4) n (%)
same,Grade ≥3 drug-related AE: vomiting,Safety and tolerability; safety population N = 24,1 (4) n (%)
same,On-study deaths,Safety and tolerability; safety population N = 24,3 (13) n (%)
same,Any-grade drug-related AE: rash,"Safety and tolerability; safety population N = 24, includes follicular rash, intermittent dark skin lesion, macular rash, maculopapular rash, pruritus",5 (21) n (%)
same,Biopharmaceutics Classification System (BCS) class,[3],class 3
same,Absolute oral bioavailability,"[4]; 226 adult cancer patients, immediate-release capsules, estimated",60%
same,Dose and time dependence of PK,[4],dose‐ and time‐independent PK
same,Solubility,[5],highly soluble
same,Permeability,[6],moderate
CS(=O)(=O)CCNCc1ccc(-c2ccc3ncnc(Nc4ccc(OCc5cccc(F)c5)c(Cl)c4)c3c2)o1 [lapatinib],Change in bioavailability when administered with a high-fat breakfast,[7],large increases
